Tests used:
Staphylococcus aureus [1] = assay: Antimicrobial activity against Staphylococcus aureus 29213 assessed as effect on planktonic growth at IC50 after 2 to 24 hrs; format: organism-based; settings: in vivo
Acinetobacter baumannii [2] = assay: Antimicrobial activity against Acinetobacter baumannii 19606 assessed as effect on planktonic growth at PC25 after 2 to 24 hrs; set-up: species or system ATCC 19606
Staphylococcus aureus [3] = assay: Antimicrobial activity against methicillin-resistant Staphylococcus aureus BAA 44 assessed as effect on planktonic growth at PC25 after 2 to 24 hrs; format: organism-based; settings: in vivo
Staphylococcus aureus [4] = assay: Antimicrobial activity against methicillin-resistant Staphylococcus aureus BAA 44 assessed as effect on planktonic growth at PC25 after 2 to 24 hrs by colony count method; format: organism-based; settings: in vivo
Staphylococcus aureus [5] = assay: Antimicrobial activity against methicillin-resistant Staphylococcus aureus BAA 44 assessed as effect on planktonic growth at 50 uM after 2 to 24 hrs; format: organism-based
Outline: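 Growth-curve analysis of planktonic MRSA in the presence of each biofilm inducer at 50 μM, to check for toxicity.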

Escherichia coli [6] = assay: Antimicrobial activity against Escherichia coli K-12 ER2718 assessed as effect on planktonic growth at PC50 after 2 to 24 hrs by colony count method; format: organism-based; settings: in vivo
Acinetobacter baumannii [7] = assay: Antimicrobial activity against Acinetobacter baumannii 19606 assessed as effect on planktonic growth at PC25 after 2 to 24 hrs by colony count method; set-up: species or system ATCC 19606
Staphylococcus aureus [8] = assay: Antimicrobial activity against methicillin-resistant Staphylococcus aureus BAA 44 assessed as effect on planktonic growth at IC50 after 2 to 24 hrs; format: organism-based; settings: in vivo
Acinetobacter baumannii [9] = assay: Antimicrobial activity against Acinetobacter baumannii 19606 assessed as effect on planktonic growth at PC75 after 2 to 24 hrs; set-up: species or system ATCC 19606
Acinetobacter baumannii [10] = assay: Antimicrobial activity against Acinetobacter baumannii 19606 assessed as effect on planktonic growth at 50 uM after 2 to 24 hrs; set-up: species or system ATCC 19606
Outline: (§1)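 Growth curve analysis of planktonic bacteria with each biofilm inducer at 50 μM, used to assess toxicity.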

Staphylococcus aureus [11] = assay: Antimicrobial activity against Staphylococcus aureus 29213 assessed as effect on planktonic growth at PC50 after 2 to 24 hrs by colony count method; format: organism-based; settings: in vivo
Acinetobacter baumannii [12] = assay: Antimicrobial activity against Acinetobacter baumannii 19606 assessed as effect on planktonic growth at PC75 after 2 to 24 hrs by colony count method; set-up: species or system ATCC 19606
Escherichia coli [13] = assay: Antimicrobial activity against Escherichia coli K-12 ER2718 assessed as effect on planktonic growth at PC50 after 2 to 24 hrs; format: organism-based
Staphylococcus aureus [14] = assay: Antimicrobial activity against methicillin-resistant Staphylococcus aureus BAA 44 assessed as effect on planktonic growth at PC50 after 2 to 24 hrs; format: organism-based; settings: in vivo
Escherichia coli [15] = assay: Induction of biofilm formation in Escherichia coli K-12 ER2718 at 50 uM after 24 hrs by crystal violet staining-based assay relative to control; format: functional
Outline: (§2)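 Static biofilm assay with compounds at 50 μM and crystal violet read-out, relative to an untreated control. Compounds increasing biofilm by less than 50% were called inducers, and by more than 50% strong inducers.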

Escherichia coli [16] = assay: Antimicrobial activity against Escherichia coli K-12 ER2718 assessed as effect on planktonic growth at PC75 after 2 to 24 hrs by colony count method; format: organism-based; settings: in vivo
Escherichia coli [17] = assay: Antimicrobial activity against Escherichia coli K-12 ER2718 assessed as effect on planktonic growth at IC50 after 2 to 24 hrs; format: organism-based
Staphylococcus aureus [18] = assay: Antimicrobial activity against Staphylococcus aureus 29213 assessed as effect on planktonic growth at IC50 after 2 to 24 hrs by colony count method; format: organism-based; settings: in vivo
Staphylococcus aureus [19] = assay: Antimicrobial activity against methicillin-resistant Staphylococcus aureus BAA 44 assessed as effect on planktonic growth at PC75 after 2 to 24 hrs; format: organism-based; settings: in vivo
Escherichia coli [20] = assay: Antimicrobial activity against Escherichia coli K-12 ER2718 assessed as effect on planktonic growth at PC75 after 2 to 24 hrs; format: organism-based; settings: in vivo
Staphylococcus aureus [21] = assay: Induction of biofilm formation in Staphylococcus aureus 29213 at 50 uM after 24 hrs by crystal violet staining-based assay relative to control; format: functional; outline: as §2
Staphylococcus aureus [22] = assay: Antimicrobial activity against Staphylococcus aureus 29213 assessed as effect on planktonic growth at PC75 after 2 to 24 hrs; format: organism-based; settings: in vivo
Acinetobacter baumannii [23] = assay: Antimicrobial activity against Acinetobacter baumannii 19606 assessed as effect on planktonic growth at IC50 after 2 to 24 hrs; set-up: species or system ATCC 19606
Staphylococcus aureus [24] = assay: Antimicrobial activity against Staphylococcus aureus 29213 assessed as effect on planktonic growth at 50 uM after 2 to 24 hrs; format: organism-based; outline: as §1
Acinetobacter baumannii [25] = assay: Antimicrobial activity against Acinetobacter baumannii 19606 assessed as effect on planktonic growth at PC50 after 2 to 24 hrs by colony count method; set-up: species or system ATCC 19606
Acinetobacter baumannii [26] = assay: Antimicrobial activity against Acinetobacter baumannii 19606 assessed as effect on planktonic growth at IC50 after 2 to 24 hrs by colony count method; set-up: species or system ATCC 19606
Staphylococcus aureus [27] = assay: Antimicrobial activity against methicillin-resistant Staphylococcus aureus BAA 44 assessed as effect on planktonic growth at IC50 after 2 to 24 hrs by colony count method; format: organism-based; settings: in vivo
Staphylococcus aureus [28] = assay: Induction of biofilm formation in methicillin-resistant Staphylococcus aureus BAA 44 at 50 uM after 24 hrs by crystal violet staining-based assay relative to control; format: functional
Outline: (§3)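 Static biofilm development in MRSA, read out by crystal violet staining against an untreated control. Initial screen at 150 μM. Inhibitors then went to dose-response, with IC50 taken as the concentration giving 50% inhibition of biofilm growth. Induction was judged at 50 μM: under 50% induction counted as "inducer", over 50% as "strong inducer".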

Escherichia coli [29] = assay: Antimicrobial activity against Escherichia coli K-12 ER2718 assessed as effect on planktonic growth at PC25 after 2 to 24 hrs; format: organism-based
Acinetobacter baumannii [30] = assay: Antimicrobial activity against Acinetobacter baumannii 19606 assessed as effect on planktonic growth at PC50 after 2 to 24 hrs; set-up: species or system ATCC 19606
Staphylococcus aureus [31] = assay: Antimicrobial activity against Staphylococcus aureus 29213 assessed as effect on planktonic growth at PC50 after 2 to 24 hrs; format: organism-based; settings: in vivo
Escherichia coli [32] = assay: Antimicrobial activity against Escherichia coli K-12 ER2718 assessed as effect on planktonic growth at IC50 after 2 to 24 hrs by colony count method; format: organism-based
Staphylococcus aureus [33] = assay: Antimicrobial activity against methicillin-resistant Staphylococcus aureus BAA 44 assessed as effect on planktonic growth at PC50 after 2 to 24 hrs by colony count method; format: organism-based; settings: in vivo
Escherichia coli [34] = assay: Antimicrobial activity against Escherichia coli K-12 ER2718 assessed as effect on planktonic growth at 50 uM after 2 to 24 hrs; format: organism-based; outline: as §1
Escherichia coli [35] = assay: Antimicrobial activity against Escherichia coli K-12 ER2718 assessed as effect on planktonic growth at PC25 after 2 to 24 hrs by colony count method; format: organism-based
Staphylococcus aureus [36] = assay: Antimicrobial activity against Staphylococcus aureus 29213 assessed as effect on planktonic growth at PC25 after 2 to 24 hrs; format: organism-based; settings: in vivo
Staphylococcus aureus [37] = assay: Antimicrobial activity against Staphylococcus aureus 29213 assessed as effect on planktonic growth at PC75 after 2 to 24 hrs by colony count method; format: organism-based; settings: in vivo
Staphylococcus aureus [38] = assay: Antimicrobial activity against Staphylococcus aureus 29213 assessed as effect on planktonic growth at PC25 after 2 to 24 hrs by colony count method; format: organism-based; settings: in vivo
Acinetobacter baumannii [39] = assay: Induction of biofilm formation in Acinetobacter baumannii 19606 at 50 uM after 24 hrs by crystal violet staining-based assay relative to control; format: functional, ATCC 19606 = CIP 70.34 = JCM 6841; outline: as §2
Staphylococcus aureus [40] = assay: Antimicrobial activity against methicillin-resistant Staphylococcus aureus BAA 44 assessed as effect on planktonic growth at PC75 after 2 to 24 hrs by colony count method; format: organism-based; settings: in vivo
Escherichia coli [41] = assay: Inhibition of biofilm formation in Escherichia coli K-12 ER2718 at 150 uM after 24 hrs by crystal violet staining-based assay relative to control; format: functional; settings: K-12 ER2718, 24 h
Acinetobacter baumannii [42] = assay: Inhibition of biofilm formation in Acinetobacter baumannii 19606 at 150 uM after 24 hrs by crystal violet staining-based assay relative to control; format: functional; settings: ATCC 19606 = CIP 70.34 = JCM 6841, 24 h
Staphylococcus aureus [43] = assay: Inhibition of biofilm formation in Staphylococcus aureus 29213 at 150 uM after 24 hrs by crystal violet staining-based assay relative to control; format: functional; settings: Staphylococcus aureus, 29213, 24 h
Staphylococcus aureus [44] = assay: Inhibition of biofilm formation in methicillin-resistant Staphylococcus aureus BAA 44 at 150 uM after 24 hrs by crystal violet staining-based assay relative to control; format: functional; settings: BAA 44, 24 h; outline: as §3

SMILES | Activity (Staphylococcus aureus [1]) | Activity (Acinetobacter baumannii [2]) | Activity (Staphylococcus aureus [3]) | Activity (Staphylococcus aureus [4]) | Activity (Staphylococcus aureus [5]) | Activity (Escherichia coli [6]) | Activity (Acinetobacter baumannii [7]) | Activity (Staphylococcus aureus [8]) | Activity (Acinetobacter baumannii [9]) | Activity (Acinetobacter baumannii [10]) | Activity (Staphylococcus aureus [11]) | Activity (Acinetobacter baumannii [12]) | Activity (Escherichia coli [13]) | Activity (Staphylococcus aureus [14]) | Activity (Escherichia coli [17]) | Activity (Staphylococcus aureus [18]) | Activity (Acinetobacter baumannii [23]) | Activity (Acinetobacter baumannii [26]) | Activity (Staphylococcus aureus [27]) | Activity (Escherichia coli [32]) | other results
CCCCCCCc1ccc(C(=O)NCCn2cc(Cc3c(Br)[nH]c4ccccc34)nn2)cc1 | Non-toxic | Non-toxic | Non-toxic | Non-toxic | Non-toxic | Non-toxic | Non-toxic | Non-toxic | Non-toxic | Non-toxic | Non-toxic | Non-toxic | Non-toxic | Non-toxic | Non-toxic | Non-toxic | Non-toxic | Non-toxic | Non-toxic | Non-toxic | Activity (Escherichia coli [15]): <50%; Activity (Escherichia coli [16]): Non-toxic; Activity (Staphylococcus aureus [19]): Non-toxic; Activity (Escherichia coli [20]): Non-toxic; Activity (Staphylococcus aureus [21]): <50%; Activity (Staphylococcus aureus [22]): Non-toxic; Activity (Staphylococcus aureus [24]): Non-toxic; Activity (Acinetobacter baumannii [25]): Non-toxic; Activity (Staphylococcus aureus [28]): >50%; Activity (Escherichia coli [29]): Non-toxic; Activity (Acinetobacter baumannii [30]): Non-toxic; Activity (Staphylococcus aureus [31]): Non-toxic; Activity (Staphylococcus aureus [33]): Non-toxic; Activity (Escherichia coli [34]): Non-toxic; Activity (Escherichia coli [35]): Non-toxic; Activity (Staphylococcus aureus [36]): Non-toxic; Activity (Staphylococcus aureus [37]): Non-toxic; Activity (Staphylococcus aureus [38]): Non-toxic; Activity (Acinetobacter baumannii [39]): <50%; Activity (Staphylococcus aureus [40]): Non-toxic
CCCCCCNC(=O)Cn1cc(Cc2c(Br)[nH]c3ccccc23)nn1 | Non-toxic | – | Non-toxic | Non-toxic | Non-toxic | – | – | Non-toxic | – | – | – | – | – | Non-toxic | Non-toxic | Non-toxic | Non-toxic | Non-toxic | Non-toxic | Non-toxic | inhibition at 150 µM (Escherichia coli [41]): < 5%; inhibition at 150 µM (Acinetobacter baumannii [42]): 17%; inhibition at 150 µM (Staphylococcus aureus [43]): < 5%; Activity (Staphylococcus aureus [19]): Non-toxic; Activity (Staphylococcus aureus [28]): <50%; Activity (Staphylococcus aureus [33]): Non-toxic; Activity (Staphylococcus aureus [40]): Non-toxic
O=C(NCCn1cc(Cc2c(Br)[nH]c3ccccc23)nn1)c1ccccc1F | Non-toxic | Non-toxic | – | – | – | Non-toxic | Non-toxic | Non-toxic | Non-toxic | Non-toxic | Non-toxic | Non-toxic | Non-toxic | – | Non-toxic | Non-toxic | Non-toxic | Non-toxic | Non-toxic | Non-toxic | Activity (Escherichia coli [15]): <50%; Activity (Escherichia coli [16]): Non-toxic; Activity (Escherichia coli [20]): Non-toxic; Activity (Staphylococcus aureus [21]): <50%; Activity (Staphylococcus aureus [22]): Non-toxic; Activity (Staphylococcus aureus [24]): Non-toxic; Activity (Acinetobacter baumannii [25]): Non-toxic; inhibition at 150 µM (Staphylococcus aureus [44]): 20%; Activity (Escherichia coli [29]): Non-toxic; Activity (Acinetobacter baumannii [30]): Non-toxic; Activity (Staphylococcus aureus [31]): Non-toxic; Activity (Escherichia coli [34]): Non-toxic; Activity (Escherichia coli [35]): Non-toxic; Activity (Staphylococcus aureus [36]): Non-toxic; Activity (Staphylococcus aureus [37]): Non-toxic; Activity (Staphylococcus aureus [38]): Non-toxic; Activity (Acinetobacter baumannii [39]): <50%

Reference: ChEMBL document CHEMBL3217512, “Indole/triazole conjugates are selective inhibitors and inducers of bacterial biofilms” (Medchemcomm, 2013)
